Measured values from publication PMC4814158 (MedChemComm, 2015).

What was measured:
Assay type in all cases: in vitro ADME
[1] = tested on: Phase II conjugative enzymes; assay: Phase II conjugation reactions; conditions: rat enzymes (printed: rat microsomes)
In short: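 Three rat liver S9 incubations in pH 7.4 phosphate at 37 °C, each with test compound 100 μM and MgCl2 1 mM. Glucuronidation used 2 mg/mL S9 activated with alamethicin on ice 15 min, plus UDPGA 5 mM. Sulfation used 2 mg/mL S9 plus PAPS 0.2 mM. Glutathione conjugation used 10 mg/mL S9 plus glutathione 0.2 mM. Parent loss by LC-MS/MS over 120 min.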

[2] = tested on: glutathione-S-transferases (GSTs); assay: Glutathione conjugation in rat liver S9; conditions: rat enzymes
In short: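 Rat liver S9 (10 mg/mL) in 0.1 M potassium phosphate, pH 7.4, with test compound 100 μM and MgCl2 1 mM (final), preincubated 5 min at 37 °C. Reaction started with glutathione 0.2 mM final. Controls: acetaminophen as positive, no-glutathione as negative. Samples taken over 0–120 min, quenched in cold methanol with internal standard. Parent measured by HILIC LC-MS/MS; % intact at 120 min vs time zero, mean ± %CV.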

[3] = tested on: sulfotransferases (SULTs); assay: Sulfoconjugation in rat liver S9 with PAPS; conditions: rat liver S9, 2 h
In short: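 Sulfotransferase reaction in rat liver S9 (2 mg/mL), 0.1 M potassium phosphate pH 7.4, with 1 mM MgCl2 and test compound at 100 μM final. After 5 min preincubation at 37 °C, PAPS was added to 0.2 mM. Controls: 7-hydroxycoumarin as positive, PAPS-free as negative. Aliquots to 120 min stopped with ice-cold methanol plus internal standard. LC-MS/MS of parent; percent intact relative to time zero.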

[4] = tested on: uridine glucuronosyl transferases (UGTs); assay: Glucuronide conjugation in human liver S9 with UDPGA; conditions: human liver S9 + UDP glucuronic acid, 2 h
[5] = tested on: uridine glucuronosyl transferases (UGTs); assay: Glucuronide conjugation in rat liver S9 with UDPGA; conditions: rat liver S9 + UDP glucuronic acid, 2 h

SMILES | stability towards Phase II conjugative enzymes (in words) [1] | formation of glutathione conjugates (in words) [2] | also measured
CN[C@@H]1[C@H](O)[C@H](NC)[C@H]2O[C@]3(O)[C@H](O[C@@H]2[C@H]1O)O[C@H](C)C[C@H]3NC(=O)Cc1ccc(Cl)cn1 [Compound 1599] | complete stability | – | –
CN[C@@H]1[C@H](O)[C@H](NC)[C@H]2O[C@]3(O)[C@H](O[C@@H]2[C@H]1O)O[C@H](C)C[C@H]3NC(=O)Cc1ccc(F)cn1 [Compound 1445] | complete stability | – | –
CN[C@@H]1[C@H](O)[C@H](NC)[C@H]2O[C@]3(O)[C@H](O[C@@H]2[C@H]1O)O[C@H](C)C[C@H]3NC(=O)Cc1cc(Cl)c(OC)cn1 [Compound 1878] | – | formed glutathione conjugates | –
CN[C@@H]1[C@H](O)[C@H](NC)[C@H]2O[C@]3(O)[C@H](O[C@@H]2[C@H]1O)O[C@H](C)C[C@H]3NC(=O)Cc1cc(Cl)c(C)cn1 [Compound 1666] | – | formed glutathione conjugates | sulfoconjugation (in words) [3]: no metabolism
CN[C@@H]1[C@H](O)[C@H](NC)[C@H]2O[C@]3(O)[C@H](O[C@@H]2[C@H]1O)O[C@H](C)C[C@H]3NC(=O)Cc1cc(Cl)ccn1 [Compound 1544] | – | formed glutathione conjugates | –
CN[C@@H]1[C@H](O)[C@H](NC)[C@H]2O[C@]3(O)[C@H](O[C@@H]2[C@H]1O)O[C@H](C)C[C@H]3NC(=O)Cc1cc(Cl)c(F)cn1 [Compound 1661] | complete stability | – | –
CN[C@@H]1[C@H](O)[C@H](NC)[C@H]2O[C@]3(O)[C@H](O[C@@H]2[C@H]1O)O[C@H](C)C[C@H]3NC(=O)Cc1ccc(O)cn1 [Compound 1810] | complete stability | – | % parent compound remaining intact [4]: above 93%; % parent compound remaining intact [5]: above 93%
